# Results published in ChEMBL document CHEMBL1142148, “Antibiotic susceptibility profile of bifidobacteria as affected by oxgall, acid, and hydrogen peroxide stress” (2007).
# How the values were obtained:
# Bifidobacterium bifidum [1] = assay: Antimicrobial activity against 90 mins hydrogen peroxide-stressed Bifidobacterium bifidum BB12 after 18 hrs; format: functional
# Procedure, shortened: (§1)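 Stress applied for 90 min at 37°C under anaerobic conditions, using MRS (initial pH 6.5) containing H2O2 at each strain's own inhibitory concentration. The H2O2 level was set beforehand by microplate tolerance testing. Challenged cells were regrown in MRS for 24 h (footnote: 18 h) before MIC testing by broth microdilution. Median of four repetitions.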
# Bifidobacterium longum [2] = assay: Antimicrobial activity against 90 mins hydrogen peroxide-stressed Bifidobacterium longum ATCC 15707 after 18 hrs; format: functional; procedure, shortened: as §1
# Bifidobacterium bifidum [3] = assay: Antimicrobial activity against 90 mins hydrogen peroxide-stressed Bifidobacterium bifidum R0071 after 18 hrs; format: functional; procedure, shortened: as §1
# Bifidobacterium longum [4] = assay: Antimicrobial activity against 90 mins oxgall-stressed Bifidobacterium longum P/N 601377 after 18 hrs; format: functional
# Procedure, shortened: (§2)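 Cells pelleted from mid-log MRS culture and resuspended in MRS (initial pH 6.5) with 0.3% (wt/vol) oxgall for 90 min anaerobically at 37°C. They were then regrown in MRS pH 6.5 for 24 h (footnote: 18 h) anaerobically and tested for MIC by the same broth microdilution assay. Median of four repetitions.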
# [5] = test system: Bifidobacterium pseudolongum; assay: Antimicrobial activity against 90 mins oxgall-stressed Bifidobacterium pseudolongum ATCC 25562 after 18 hrs; format: functional; procedure, shortened: as §2
# Bifidobacterium bifidum [6] = assay: Antimicrobial activity against 90 mins oxgall-stressed Bifidobacterium bifidum ATCC 15696 after 18 hrs; format: functional; procedure, shortened: as §2
# Bifidobacterium animalis [7] = assay: Antimicrobial activity against 60 min 1 M HCl-stressed Bifidobacterium animalis ATCC 27536 after 18 hrs; format: functional
# Procedure, shortened: (§3)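 Mid-log MRS culture pelleted and resuspended in MRS broth brought to pH 2.0 with 1 M HCl, held anaerobically at 37°C for 60 min, then subcultured in MRS (pH 6.5) for 24 h anaerobically before MIC testing by broth microdilution (as for unstressed cells). Table footnote gives 18 h anaerobic regrowth after the stress. MIC is the median of four repetitions.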
# Bifidobacterium longum [8] = assay: Antimicrobial activity against 60 min 1 M HCl-stressed Bifidobacterium longum R0175 after 18 hrs; format: functional; procedure, shortened: as §3
# Bifidobacterium longum [9] = assay: Antimicrobial activity against 90 mins oxgall-stressed Bifidobacterium longum ATCC 15707 after 18 hrs; format: functional; procedure, shortened: as §2
# Bifidobacterium longum [10] = assay: Antimicrobial activity against Bifidobacterium longum P/N 601377; format: functional
# Procedure, shortened: (§4)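 Broth microdilution in MRS plus 0.05% L-cysteine-HCl. Mid-log culture adjusted to OD650 0.1, giving about 2.5 × 10^4 to 5.0 × 10^4 CFU/well, then added to twofold serial dilutions of agent. Plates incubated anaerobically at 37°C for 18 h and read at OD650. MIC is the lowest concentration matching the uninoculated blank OD, taken as the median of four repeats.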
# Bifidobacterium bifidum [11] = assay: Antimicrobial activity against Bifidobacterium bifidum R0071; format: functional; procedure, shortened: as §4
# Bifidobacterium bifidum [12] = assay: Antimicrobial activity against Bifidobacterium bifidum BB12; format: functional; procedure, shortened: as §4
# Bifidobacterium breve [13] = assay: Antimicrobial activity against Bifidobacterium breve R0070; format: functional; procedure, shortened: as §4
# Bifidobacterium breve [14] = assay: Antimicrobial activity against 90 mins hydrogen peroxide-stressed Bifidobacterium breve ATCC 15700 after 18 hrs; format: functional; procedure, shortened: as §1
# Bifidobacterium longum [15] = assay: Antimicrobial activity against 90 mins hydrogen peroxide-stressed Bifidobacterium longum ATCC 15708 after 18 hrs; format: functional; procedure, shortened: as §1
# Bifidobacterium longum [16] = assay: Antimicrobial activity against 90 mins hydrogen peroxide-stressed Bifidobacterium longum P/N 601377 after 18 hrs; format: functional; procedure, shortened: as §1
# Bifidobacterium animalis [17] = assay: Antimicrobial activity against 90 mins hydrogen peroxide-stressed Bifidobacterium animalis ATCC 27536 after 18 hrs; format: functional; procedure, shortened: as §1
# Bifidobacterium bifidum [18] = assay: Antimicrobial activity against 60 min 1 M HCl-stressed Bifidobacterium bifidum BB12 after 18 hrs; format: functional; procedure, shortened: as §3
# [19] = test system: Bifidobacterium thermophilum; assay: Antimicrobial activity against 90 mins oxgall-stressed Bifidobacterium thermophilum ATCC 25866 after 18 hrs; format: functional; procedure, shortened: as §2
# [20] = test system: Bifidobacterium pseudolongum; assay: Antimicrobial activity against 60 min 1 M HCl-stressed Bifidobacterium pseudolongum ATCC 25562 after 18 hrs; format: functional; procedure, shortened: as §3
# Bifidobacterium breve [21] = assay: Antimicrobial activity against Bifidobacterium breve ATCC 15700; format: functional; procedure, shortened: as §4
# Bifidobacterium animalis [22] = assay: Antimicrobial activity against Bifidobacterium animalis ATCC 27536; format: functional; procedure, shortened: as §4
# [23] = Antimicrobial activity against 90 mins oxgall-stressed Bifidobacterium infantis ATCC 15697 after 18 hrs; format: functional, Bifidobacterium longum subsp. infantis; details: Bifidobacterium longum; procedure, shortened: as §2
# Bifidobacterium longum [24] = assay: Antimicrobial activity against Bifidobacterium longum ATCC 15708; format: functional; procedure, shortened: as §4
# Bifidobacterium bifidum [25] = assay: Antimicrobial activity against 90 mins oxgall-stressed Bifidobacterium bifidum BB12 after 18 hrs; format: functional; procedure, shortened: as §2
# Bifidobacterium breve [26] = assay: Antimicrobial activity against 60 min 1 M HCl-stressed Bifidobacterium breve ATCC 15700 after 18 hrs; format: functional; procedure, shortened: as §3
# Bifidobacterium longum [27] = assay: Antimicrobial activity against Bifidobacterium longum ATCC 15707; format: functional; procedure, shortened: as §4
# Bifidobacterium bifidum [28] = assay: Antimicrobial activity against 90 mins oxgall-stressed Bifidobacterium bifidum R0071 after 18 hrs; format: functional; procedure, shortened: as §2
# [29] = Antimicrobial activity against 60 min 1 M HCl-stressed Bifidobacterium infantis ATCC 15697 after 18 hrs; format: functional, Bifidobacterium longum subsp. infantis; details: Bifidobacterium longum; procedure, shortened: as §3
# Bifidobacterium longum [30] = assay: Antimicrobial activity against 90 mins oxgall-stressed Bifidobacterium longum ATCC 15708 after 18 hrs; format: functional; procedure, shortened: as §2
# Bifidobacterium breve [31] = assay: Antimicrobial activity against 90 mins hydrogen peroxide-stressed Bifidobacterium breve R0070 after 18 hrs; format: functional; procedure, shortened: as §1
# Bifidobacterium bifidum [32] = assay: Antimicrobial activity against Bifidobacterium bifidum ATCC 15696; format: functional; procedure, shortened: as §4
# Bifidobacterium breve [33] = assay: Antimicrobial activity against 90 mins oxgall-stressed Bifidobacterium breve R0070 after 18 hrs; format: functional; procedure, shortened: as §2
# Bifidobacterium bifidum [34] = assay: Antimicrobial activity against 60 min 1 M HCl-stressed Bifidobacterium bifidum R0071 after 18 hrs; format: functional; procedure, shortened: as §3
# [35] = test system: Bifidobacterium thermophilum; assay: Antimicrobial activity against 90 mins hydrogen peroxide-stressed Bifidobacterium thermophilum ATCC 25866 after 18 hrs; format: functional; procedure, shortened: as §1
# Bifidobacterium longum [36] = assay: Antimicrobial activity against 60 min 1 M HCl-stressed Bifidobacterium longum ATCC 15707 after 18 hrs; format: functional; procedure, shortened: as §3
# Bifidobacterium longum [37] = assay: Antimicrobial activity against 90 mins oxgall-stressed Bifidobacterium longum R0175 after 18 hrs; format: functional; procedure, shortened: as §2
# Bifidobacterium animalis [38] = assay: Antimicrobial activity against 90 mins oxgall-stressed Bifidobacterium animalis ATCC 27536 after 18 hrs; format: functional; procedure, shortened: as §2
# [39] = test system: Bifidobacterium pseudolongum; assay: Antimicrobial activity against Bifidobacterium pseudolongum ATCC 25562; format: functional; procedure, shortened: as §4
# Bifidobacterium longum [40] = assay: Antimicrobial activity against 60 min 1 M HCl-stressed Bifidobacterium longum P/N 601377 after 18 hrs; format: functional; procedure, shortened: as §3
# Bifidobacterium longum [41] = assay: Antimicrobial activity against Bifidobacterium longum R0175; format: functional; procedure, shortened: as §4
# [42] = Antimicrobial activity against Bifidobacterium infantis ATCC 15697; format: functional, Bifidobacterium longum subsp. infantis; details: Bifidobacterium longum; procedure, shortened: as §4
# Bifidobacterium breve [43] = assay: Antimicrobial activity against 90 mins oxgall-stressed Bifidobacterium breve ATCC 15700 after 18 hrs; format: functional; procedure, shortened: as §2
# Bifidobacterium breve [44] = assay: Antimicrobial activity against 60 min 1 M HCl-stressed Bifidobacterium breve R0070 after 18 hrs; format: functional; procedure, shortened: as §3
# [45] = test system: Bifidobacterium thermophilum; assay: Antimicrobial activity against 60 min 1 M HCl-stressed Bifidobacterium thermophilum ATCC 25866 after 18 hrs; format: functional; procedure, shortened: as §3
# [46] = test system: Bifidobacterium thermophilum; assay: Antimicrobial activity against Bifidobacterium thermophilum ATCC 25866; format: functional; procedure, shortened: as §4
# Bifidobacterium longum [47] = assay: Antimicrobial activity against 90 mins hydrogen peroxide-stressed Bifidobacterium longum R0175 after 18 hrs; format: functional; procedure, shortened: as §1
compound,measurement,setting,value
CC1(C)S[C@@H]2[C@H](NC(=O)Cc3ccccc3)C(=O)N2[C@H]1C(=O)O [PENICILLIN G],MIC,Bifidobacterium bifidum [1],0.98 µg/mL
same,MIC,Bifidobacterium longum [2],0.98 µg/mL
same,MIC,Bifidobacterium bifidum [3],0.98 µg/mL
same,MIC,Bifidobacterium longum [4],0.98 µg/mL
same,MIC,[5],0.98 µg/mL
same,MIC,Bifidobacterium bifidum [6],0.98 µg/mL
same,MIC,Bifidobacterium animalis [7],0.98 µg/mL
same,MIC,Bifidobacterium longum [8],0.98 µg/mL
same,MIC,Bifidobacterium longum [9],0.98 µg/mL
same,MIC,Bifidobacterium longum [10],0.98 µg/mL
same,MIC,Bifidobacterium bifidum [11],3.9 µg/mL
same,MIC,Bifidobacterium bifidum [12],0.98 µg/mL
same,MIC,Bifidobacterium breve [13],1.9 µg/mL
same,MIC,Bifidobacterium breve [14],0.98 µg/mL
same,MIC,Bifidobacterium longum [15],0.98 µg/mL
same,MIC,Bifidobacterium longum [16],0.98 µg/mL
same,MIC,Bifidobacterium animalis [17],0.98 µg/mL
same,MIC,Bifidobacterium bifidum [18],0.98 µg/mL
same,MIC,[19],0.98 µg/mL
same,MIC,[20],0.98 µg/mL
same,MIC,Bifidobacterium breve [21],0.98 µg/mL
same,MIC,Bifidobacterium animalis [22],0.98 µg/mL
same,MIC,[23],0.98 µg/mL
same,MIC,Bifidobacterium longum [24],0.98 µg/mL
same,MIC,Bifidobacterium bifidum [25],0.98 µg/mL
same,MIC,Bifidobacterium breve [26],0.98 µg/mL
same,MIC,Bifidobacterium longum [27],0.98 µg/mL
same,MIC,Bifidobacterium bifidum [28],0.98 µg/mL
same,MIC,[29],0.98 µg/mL
same,MIC,Bifidobacterium longum [30],0.98 µg/mL
same,MIC,Bifidobacterium breve [31],0.98 µg/mL
same,MIC,Bifidobacterium bifidum [32],0.98 µg/mL
same,MIC,Bifidobacterium breve [33],0.98 µg/mL
same,MIC,Bifidobacterium bifidum [34],1.9 µg/mL
same,MIC,[35],0.98 µg/mL
same,MIC,Bifidobacterium longum [36],0.98 µg/mL
same,MIC,Bifidobacterium longum [37],0.98 µg/mL
same,MIC,Bifidobacterium animalis [38],0.98 µg/mL
same,MIC,[39],0.98 µg/mL
same,MIC,Bifidobacterium longum [40],0.98 µg/mL
same,MIC,Bifidobacterium longum [41],3.9 µg/mL
same,MIC,[42],0.98 µg/mL
same,MIC,Bifidobacterium breve [43],0.98 µg/mL
same,MIC,Bifidobacterium breve [44],1.9 µg/mL
same,MIC,[45],0.98 µg/mL
same,MIC,[46],0.98 µg/mL
same,MIC,Bifidobacterium longum [47],0.98 µg/mL
CC[C@H]1OC(=O)[C@H](C)[C@@H](O[C@H]2C[C@@](C)(OC)[C@@H](O)[C@H](C)O2)[C@H](C)[C@@H](O[C@@H]2O[C@H](C)C[C@H](N(C)C)[C@H]2O)[C@](C)(O)C[C@@H](C)C(=O)[C@H](C)[C@@H](O)[C@]1(C)O [ERYTHROMYCIN],MIC,Bifidobacterium bifidum [1],0.98 µg/mL
same,MIC,Bifidobacterium longum [2],0.98 µg/mL
same,MIC,Bifidobacterium bifidum [3],500 µg/mL
same,MIC,Bifidobacterium longum [4],3.9 µg/mL
same,MIC,[5],3.9 µg/mL
same,MIC,Bifidobacterium bifidum [6],3.9 µg/mL
same,MIC,Bifidobacterium animalis [7],1.9 µg/mL
same,MIC,Bifidobacterium longum [8],0.98 µg/mL
same,MIC,Bifidobacterium longum [9],3.9 µg/mL
same,MIC,Bifidobacterium longum [10],0.98 µg/mL
same,MIC,Bifidobacterium bifidum [11],1.9 µg/mL
same,MIC,Bifidobacterium bifidum [12],15.6 µg/mL
same,MIC,Bifidobacterium breve [13],0.98 µg/mL
same,MIC,Bifidobacterium breve [14],0.98 µg/mL
same,MIC,Bifidobacterium longum [15],0.98 µg/mL
same,MIC,Bifidobacterium longum [16],1.9 µg/mL
same,MIC,Bifidobacterium animalis [17],0.98 µg/mL
same,MIC,Bifidobacterium bifidum [18],3.9 µg/mL
same,MIC,[19],3.9 µg/mL
same,MIC,[20],3.9 µg/mL
same,MIC,Bifidobacterium breve [21],1.95 µg/mL
same,MIC,Bifidobacterium animalis [22],3.9 µg/mL
same,MIC,[23],3.9 µg/mL
same,MIC,Bifidobacterium longum [24],3.9 µg/mL
same,MIC,Bifidobacterium bifidum [25],3.9 µg/mL
same,MIC,Bifidobacterium breve [26],3.9 µg/mL
same,MIC,Bifidobacterium longum [27],0.98 µg/mL
same,MIC,Bifidobacterium bifidum [28],3.9 µg/mL
same,MIC,[29],3.9 µg/mL
same,MIC,Bifidobacterium longum [30],1.9 µg/mL
same,MIC,Bifidobacterium breve [31],0.98 µg/mL
same,MIC,Bifidobacterium bifidum [32],7.8 µg/mL
same,MIC,Bifidobacterium breve [33],0.98 µg/mL
same,MIC,Bifidobacterium bifidum [34],0.98 µg/mL
same,MIC,[35],0.98 µg/mL
same,MIC,Bifidobacterium longum [36],0.98 µg/mL
same,MIC,Bifidobacterium longum [37],1.9 µg/mL
same,MIC,Bifidobacterium animalis [38],1.9 µg/mL
same,MIC,[39],3.9 µg/mL
same,MIC,Bifidobacterium longum [40],0.98 µg/mL
same,MIC,Bifidobacterium longum [41],0.98 µg/mL
same,MIC,[42],15.6 µg/mL
same,MIC,Bifidobacterium breve [43],0.98 µg/mL
same,MIC,Bifidobacterium breve [44],0.98 µg/mL
same,MIC,[45],0.98 µg/mL
same,MIC,[46],0.98 µg/mL
same,MIC,Bifidobacterium longum [47],0.98 µg/mL
